The values that follow come from ChEMBL document CHEMBL4265907, “Design, synthesis and pharmacological evaluation of N4,N6-disubstituted pyrimidine-4,6-diamine derivatives as potent EGFR inhibitors in non-small cell lung cancer” (Eur J Med Chem, 2018).

In one data set the test system is NCI-H3255. The data set is described as follows: Induction of apoptosis in human H3255 cells assessed as necrotic cells at 1000 nM after 48 hrs by Annexin V-FITC/PI staining based flow cytometry (reference value: 7.06%). Type of data set: functional.
For a further data set, the system named is NCI-H1975. The data set is described as follows: Induction of apoptosis in human NCI-H1975 cells assessed as late apoptotic cells at 1000 nM after 48 hrs by Annexin V-FITC/PI staining based flow cytometry (reference value: 1.91%). Type of data set: functional.
A further data set has as its system HCC827. The data set is described as follows: Induction of apoptosis in human HCC827 cells assessed as late apoptotic cells at 500 nM after 48 hrs by Annexin V-FITC/PI staining based flow cytometry (reference value: 1.15%). Type of data set: functional. Background: A flow cytometer gives signals particle by particle.
The next data set deals with Mus musculus. The data set is described as follows: Toxicity in BALB/C nude mouse xenografted with human PC9 cells at 15 to 30 mg/kg, ip qd administered for 19 days measured for 23 days. Type of data set: organism-based. Conditions: in vivo, 552 h. The gist of the method: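 Six-week-old BALB/C-nu mice were injected subcutaneously in the right flank with about 2×10^6 PC-9 cells. At a tumour size of ~0.2-0.4 cm³ they were randomised, 5 mice/group. Drug was given in DMSO:Span-80:ddH₂O 2:1:50, ip, daily at 15 or 30 mg/kg for 19 days; vehicle group included. Tumour volume = (W²×L)/2.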

Structures are written as SMILES.

As to `COc1cccc(Nc2cc(Nc3cc(OC)ccc3OC)ncn2)c1`, the Activity is given as 6.35% in the data set on NCI-H3255, 18.2% in the data set with NCI-H1975, 7.72% with HCC827 and “Non-Toxic” with Mus musculus.
